Experimental findings from ChEMBL document CHEMBL1145439, “Fluorine-18-labeled benzamide analogues for imaging the sigma2 receptor status of solid tumors with positron emission tomography” (J Med Chem, 2007) are described below.

Broadly, the Ki is a measure of affinity in units of concentration, obtained from inhibition or displacement. Read a high Ki as lower affinity.

A short description of assay [1]: Displacement of [3H]DTG from sigma 2 receptor in rat liver membrane after 120 mins. It is filed as cell membranes. In a few lines: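 Rat liver membranes (~300 µg protein) incubated with ~5 nM [3H]DTG plus 1 µM (+)-pentazocine to mask σ1 sites, 120 min at room temperature; 10 µM haloperidol defines nonspecific binding; filtration and scintillation counting. One-site nonlinear regression IC50, converted to Ki by Cheng-Prusoff; mean ± SEM.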
On the technique in general: Loss of bound radioactivity is the signal in a displacement assay; it reports binding, not function.

Assay [2] has as its target Sigma non-opioid intracellular receptor 1 (Cavia porcellus, UniProt Q60492). Nature of the assay: Displacement of [3H](+)-pentazocine from sigma 1 receptor in guinea pig brain membrane after 90 mins. It is filed as cell membranes. In short, it runs like this:
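Guinea pig brain membranes (~300 µg protein) with ~5 nM [3H](+)-pentazocine, 90 min at room temperature; nonspecific binding with 10 µM haloperidol; stopped with ice-cold Tris/NaCl buffer, filtered, scintillation counted. IC50 by nonlinear regression, one-site fit; Ki by Cheng-Prusoff, mean ± SEM.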

A short description of assay [3]: Selectivity for rat liver sigma 2 receptor over guinea pig brain sigma 1 receptor.

Sigma non-opioid intracellular receptor 1, sequence (Q60492 whole entry): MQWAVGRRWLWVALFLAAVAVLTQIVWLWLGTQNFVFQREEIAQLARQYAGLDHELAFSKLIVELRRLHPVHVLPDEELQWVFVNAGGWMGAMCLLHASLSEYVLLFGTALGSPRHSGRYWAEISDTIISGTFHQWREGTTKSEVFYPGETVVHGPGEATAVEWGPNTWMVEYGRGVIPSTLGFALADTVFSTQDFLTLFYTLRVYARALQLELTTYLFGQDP

Consider `COc1cc2c(cc1OC)CN(CCCCNC(=O)c1cc(Br)cc(OC)c1OCCF)CC2`, for which the Ki in assay [1] was found to be 386 nM; in assay [2], 15.3 µM. The Ratio Ki in assay [3] was found to be 40.
